Laboratory results reported in ChEMBL document CHEMBL1142174, “Pyrazinoic acid and its n-propyl ester inhibit fatty acid synthase type I in replicating tubercle bacilli” (2007).

Key:
[1] = test system: Mycobacterium tuberculosis variant bovis BCG; assay: Inhibition of fatty acid synthase 1 in Mycobacterium bovis BCG assessed as incorporation of [1-14C]acetate in C16 biosynthesis at 1500 ug/ml at pH 6.8
Procedure, shortened: (§1)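 M. bovis BCG was exposed to drug in medium at pH 6 or 6.8, then labelled with [1-14C]acetate. Extracted fatty acids were analysed by HPLC for 14C-labelled C16.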

[2] = test system: Mycobacterium tuberculosis variant bovis BCG; assay: Inhibition of fatty acid synthase 1 in Mycobacterium bovis BCG assessed as incorporation of [1-14C]acetate in C16 biosynthesis at 1500 ug/ml at pH 6.0; procedure, shortened: as §1

O=C(O)c1cnccn1 [PYRAZINOIC ACID]
inhibition [1]: 30% | inhibition [2]: 97%
